Test results: ChEMBL document CHEMBL3526081 (Drug Metab Dispos, 2011)
pIC50: −log10 of the molar value.

Experiments:
[1] = Drug level in Swiss-Hauschka (ICR) mouse liver microsomes treated with 100 uM cinobufagin at 37 degC after 30 mins by UFLC-ESI-MS analysis in presence of NADPH-generating system; format: ADME; conditions: 0.5 h
Outline: (§1)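 Liver microsomes (0.3 mg protein/ml) incubated with 100 µM substrate at 37°C for 30 min, in 100 mM potassium phosphate pH 7.4 with NADPH-generating system (1 mM NADP+, 10 mM glucose 6-phosphate, 1 unit/ml G6PDH, 4 mM MgCl2). Acetonitrile ≤1% final. Stopped with ice-cold acetonitrile and centrifuged. Metabolites identified by UFLC-ESI-MS and quantified by UFLC-DAD at 294 nm against authentic standard curves.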

[2] = Drug level in Colony-bred Chinese Bama minipig liver microsomes treated with 100 uM cinobufagin at 37 degC after 30 mins by UFLC-ESI-MS analysis in presence of NADPH-generating system; format: ADME, Sus scrofa; conditions: pig, 0.5 h; outline: as §1
[3] = Drug level in cynomolgus monkey liver microsomes treated with 100 uM cinobufagin at 37 degC after 30 mins by UFLC-ESI-MS analysis in presence of NADPH-generating system; format: ADME, Macaca fascicularis; conditions: 0.5 h; outline: as §1
[4] = Cytotoxicity against human Bel7402 cells assessed as againsthibition of cell growth after 72 hrs; format: cell-based; conditions: Bel-7402, 72 h
Outline: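 Bel-7402 hepatoma cells grown in RPMI 1640 with 10% FBS and 1% penicillin/streptomycin, trypsinised, seeded and exposed to serial dilutions for 72 h at 37°C.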

Cytochrome P450 2C19 = Cytochrome P450 2C19 (Homo sapiens, UniProt P33261); assay: Drug level in human recombinant CYP2C19 expressed in insect cells coexpressing NADPH-P450 reductase measured per pmol of enzyme treated with 100 uM cinobufagin at 37 degC after 30 mins by UFLC-DAD-ESI-MS analysis; format: ADME; conditions: 0.5 h
Cytochrome P450 3A4 = Cytochrome P450 3A4 (Homo sapiens, UniProt P08684); assay: Drug level in human recombinant CYP3A4 expressed in insect cells coexpressing NADPH-P450 reductase measured per pmol of enzyme treated with 50 uM cinobufagin at 37 degC after 30 mins by UFLC-DAD-ESI-MS analysis; conditions: 0.5 h
Cytochrome P450 1A2 = biological target: T1, Cytochrome P450 1A2 (Homo sapiens, UniProt P05177); assay: Drug level in human recombinant CYP1A2 expressed in insect cells coexpressing NADPH-P450 reductase measured per pmol of enzyme treated with 50 uM cinobufagin at 37 degC after 30 mins by UFLC-DAD-ESI-MS analysis; conditions: 0.5 h
T1 sequence (P05177 whole entry): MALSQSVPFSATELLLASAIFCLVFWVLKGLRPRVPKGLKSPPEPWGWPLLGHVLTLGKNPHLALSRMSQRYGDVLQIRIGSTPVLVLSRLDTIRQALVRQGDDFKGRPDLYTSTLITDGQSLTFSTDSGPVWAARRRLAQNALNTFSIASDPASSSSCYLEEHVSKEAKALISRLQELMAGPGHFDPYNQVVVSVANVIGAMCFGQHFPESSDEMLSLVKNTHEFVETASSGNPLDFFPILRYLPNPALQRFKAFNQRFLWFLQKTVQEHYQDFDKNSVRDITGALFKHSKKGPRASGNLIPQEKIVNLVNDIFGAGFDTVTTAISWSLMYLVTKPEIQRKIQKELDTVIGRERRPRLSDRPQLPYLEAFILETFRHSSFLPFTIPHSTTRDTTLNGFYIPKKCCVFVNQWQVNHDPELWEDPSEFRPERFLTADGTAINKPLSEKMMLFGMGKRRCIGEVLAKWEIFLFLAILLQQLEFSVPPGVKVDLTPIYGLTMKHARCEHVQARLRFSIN

Cytochrome P450 2A6 = biological target: T2, Cytochrome P450 2A6 (Homo sapiens, UniProt P11509); assay: Drug level in human recombinant CYP2A6 expressed in insect cells coexpressing NADPH-P450 reductase measured per pmol of enzyme treated with 50 uM cinobufagin at 37 degC after 30 mins by UFLC-DAD-ESI-MS analysis; conditions: 0.5 h
T2 sequence (P11509 whole entry): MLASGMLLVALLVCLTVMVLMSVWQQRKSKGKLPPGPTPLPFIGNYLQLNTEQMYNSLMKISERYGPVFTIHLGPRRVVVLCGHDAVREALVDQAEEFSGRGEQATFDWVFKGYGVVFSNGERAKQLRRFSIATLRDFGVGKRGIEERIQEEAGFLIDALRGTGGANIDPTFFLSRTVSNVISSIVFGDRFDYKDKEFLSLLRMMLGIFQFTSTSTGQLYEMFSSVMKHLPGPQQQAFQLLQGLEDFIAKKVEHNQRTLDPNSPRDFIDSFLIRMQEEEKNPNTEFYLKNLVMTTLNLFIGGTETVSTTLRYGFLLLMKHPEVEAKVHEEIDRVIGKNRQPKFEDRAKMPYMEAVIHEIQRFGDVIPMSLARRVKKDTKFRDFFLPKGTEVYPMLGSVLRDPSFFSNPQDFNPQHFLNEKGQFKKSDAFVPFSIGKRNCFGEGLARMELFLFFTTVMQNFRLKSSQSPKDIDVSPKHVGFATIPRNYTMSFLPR

Cytochrome P450 2C8 = biological target: T3, Cytochrome P450 2C8 (Homo sapiens, UniProt P10632); assay: Drug level in human recombinant CYP2C8 expressed in insect cells coexpressing NADPH-P450 reductase measured per pmol of enzyme treated with 50 uM cinobufagin at 37 degC after 30 mins by UFLC-DAD-ESI-MS analysis; conditions: 0.5 h
T3 sequence (P10632 whole entry): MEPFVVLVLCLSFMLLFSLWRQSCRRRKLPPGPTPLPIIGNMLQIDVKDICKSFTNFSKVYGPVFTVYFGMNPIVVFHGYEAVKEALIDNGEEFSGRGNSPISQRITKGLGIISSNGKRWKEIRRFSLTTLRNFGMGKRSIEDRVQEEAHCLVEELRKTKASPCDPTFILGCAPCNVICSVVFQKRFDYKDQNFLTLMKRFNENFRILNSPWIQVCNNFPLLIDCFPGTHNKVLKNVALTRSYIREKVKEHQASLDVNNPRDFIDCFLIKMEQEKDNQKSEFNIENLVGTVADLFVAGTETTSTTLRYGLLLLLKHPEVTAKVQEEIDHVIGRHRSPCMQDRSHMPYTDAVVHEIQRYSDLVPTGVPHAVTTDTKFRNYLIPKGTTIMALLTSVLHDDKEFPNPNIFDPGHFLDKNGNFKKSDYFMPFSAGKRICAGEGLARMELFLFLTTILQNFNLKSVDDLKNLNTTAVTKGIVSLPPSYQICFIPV

Cytochrome P450 2C9 = Cytochrome P450 2C9 (Homo sapiens, UniProt P11712); assay: Drug level in human recombinant CYP2C9 expressed in insect cells coexpressing NADPH-P450 reductase measured per pmol of enzyme treated with 50 uM cinobufagin at 37 degC after 30 mins by UFLC-DAD-ESI-MS analysis; conditions: 0.5 h
Sequence of Cytochrome P450 2C9 (P11712 whole entry): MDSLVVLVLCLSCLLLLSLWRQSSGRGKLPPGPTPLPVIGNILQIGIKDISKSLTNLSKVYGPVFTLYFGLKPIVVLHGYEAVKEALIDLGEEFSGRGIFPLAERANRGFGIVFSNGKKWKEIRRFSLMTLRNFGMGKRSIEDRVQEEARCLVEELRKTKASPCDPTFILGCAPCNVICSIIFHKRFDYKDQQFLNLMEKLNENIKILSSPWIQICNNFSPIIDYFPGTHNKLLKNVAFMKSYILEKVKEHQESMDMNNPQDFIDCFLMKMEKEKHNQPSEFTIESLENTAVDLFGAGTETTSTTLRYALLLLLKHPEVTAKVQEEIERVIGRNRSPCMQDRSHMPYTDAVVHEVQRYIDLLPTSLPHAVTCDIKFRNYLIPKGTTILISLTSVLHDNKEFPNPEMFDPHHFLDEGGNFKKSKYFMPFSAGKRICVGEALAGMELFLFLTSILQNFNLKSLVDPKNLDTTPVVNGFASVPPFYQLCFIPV

Sequence of Cytochrome P450 3A4 (P08684 whole entry): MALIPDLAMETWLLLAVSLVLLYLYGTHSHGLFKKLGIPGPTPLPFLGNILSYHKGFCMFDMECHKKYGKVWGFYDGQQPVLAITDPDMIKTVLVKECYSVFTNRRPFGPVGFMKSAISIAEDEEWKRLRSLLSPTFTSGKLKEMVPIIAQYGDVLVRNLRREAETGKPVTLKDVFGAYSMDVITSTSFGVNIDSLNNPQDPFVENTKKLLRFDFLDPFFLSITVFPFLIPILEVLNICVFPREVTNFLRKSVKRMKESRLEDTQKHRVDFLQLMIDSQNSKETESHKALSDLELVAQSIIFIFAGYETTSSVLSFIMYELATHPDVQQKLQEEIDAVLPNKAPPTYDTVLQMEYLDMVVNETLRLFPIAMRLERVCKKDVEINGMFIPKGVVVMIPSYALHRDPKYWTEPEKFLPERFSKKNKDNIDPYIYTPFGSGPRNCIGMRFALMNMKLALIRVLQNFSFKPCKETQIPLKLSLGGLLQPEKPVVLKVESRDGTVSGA
Sequence of Cytochrome P450 2C19 (P33261 whole entry): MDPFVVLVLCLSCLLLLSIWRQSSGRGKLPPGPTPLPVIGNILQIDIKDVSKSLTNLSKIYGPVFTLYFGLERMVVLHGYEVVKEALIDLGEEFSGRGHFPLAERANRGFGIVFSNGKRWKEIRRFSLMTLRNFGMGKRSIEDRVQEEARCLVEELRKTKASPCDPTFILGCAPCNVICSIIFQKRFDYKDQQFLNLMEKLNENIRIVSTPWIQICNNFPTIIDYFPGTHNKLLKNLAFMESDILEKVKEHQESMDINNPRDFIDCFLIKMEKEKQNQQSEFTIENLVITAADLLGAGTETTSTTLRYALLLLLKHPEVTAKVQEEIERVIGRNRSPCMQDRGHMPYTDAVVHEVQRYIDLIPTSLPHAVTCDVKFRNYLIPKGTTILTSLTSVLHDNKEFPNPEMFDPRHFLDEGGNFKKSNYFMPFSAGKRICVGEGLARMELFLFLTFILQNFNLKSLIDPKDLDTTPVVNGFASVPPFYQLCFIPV

SMILES	Drug metabolism [1]	Drug metabolism [2]	Drug metabolism [3]	pIC50 [4]	Drug metabolism (Cytochrome P450 2C19) [pmol/min]	Drug metabolism (Cytochrome P450 3A4) [pmol/min]	Drug metabolism (Cytochrome P450 1A2) [pmol/min]	Drug metabolism (Cytochrome P450 2A6) [pmol/min]	Drug metabolism (Cytochrome P450 2C8) [pmol/min]	Drug metabolism (Cytochrome P450 2C9) [pmol/min]
CC(=O)O[C@H]1[C@H]2O[C@]23[C@@H]2CC[C@]4(O)C[C@@H](O)CC[C@]4(C)[C@H]2CC[C@]3(C)[C@H]1c1ccc(=O)oc1 [CINOBUFOTALIN]	metabolite_detected	metabolite_detected	metabolite_detected	5.06	< 0.01	26.02	< 0.01	< 0.01	< 0.01	< 0.01
CC(=O)O[C@H]1[C@H]2O[C@]23[C@@H]2CC[C@@H]4C[C@@H](O)CC[C@]4(C)[C@H]2CC[C@]3(C)[C@H]1c1ccc(=O)oc1 [CINOBUFAGIN]				7.31						
CC(=O)O[C@H]1[C@H]2O[C@]23[C@@H]2CC[C@@H]4C[C@@H](O)C[C@H](O)[C@]4(C)[C@H]2CC[C@]3(C)[C@H]1c1ccc(=O)oc1	metabolite_detected	metabolite_detected	metabolite_detected	6.43	< 0.01	14.01	< 0.01	< 0.01	< 0.01	< 0.01
